Results published in ChEMBL document CHEMBL4251647, “Synthesis, anticancer activity and mechanism of action of new thiazole derivatives” (Eur J Med Chem, 2018).

Tests used:
NCI-H292 [1] = experiment: Cytotoxicity against human NCI-H292 cells assessed as inhibition of cell viability at 25 ug/ml after 72 hrs by MTT assay relative to control; format: functional; details: NCI-H292, 72 h
In short: (§1)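 Single-concentration MTT screen at 25 µg/mL for 72 h. Seeding was 3 x 10^5 cells/mL (HL-60, K562) or 1 x 10^5 cells/mL (adherent), with 24 h preincubation. MTT was added for the final 3 h, formazan dissolved in DMSO and absorbance read at 560 nm. Results are given as percent inhibition ± SD.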

HEp-2 [2] = experiment: Cytotoxicity against human Hep2 cells assessed as inhibition of cell viability at 25 ug/ml after 72 hrs by MTT assay relative to control; format: functional; details: HEp-2, 72 h; in short: as §1
HT-29 [3] = experiment: Cytotoxicity against human HT-29 cells assessed as inhibition of cell viability at 25 ug/ml after 72 hrs by MTT assay relative to control; format: functional; details: HT-29, 72 h; in short: as §1
HL-60 [4] = experiment: Cytotoxicity against human HL60 cells assessed as inhibition of cell viability at 25 ug/ml after 72 hrs by MTT assay relative to control; format: functional; details: HL-60, 72 h; in short: as §1
K562 [5] = experiment: Cytotoxicity against human K562 cells assessed as inhibition of cell viability at 25 ug/ml after 72 hrs by MTT assay relative to control; format: functional; details: K562, 72 h; in short: as §1
NCI-H292 [6] = experiment: Cytotoxicity against human NCI-H292 cells assessed as inhibition of cell viability after 72 hrs by MTT assay; format: functional, cell-based; details: NCI-H292, 72 h
In short: (§2)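 MTT assay. Leukaemic lines were seeded at 3 x 10^5 cells/mL and adherent lines at 1 x 10^5 cells/mL, then preincubated 24 h. Compounds were added at 0.098–25.0 µg/mL for 72 h, with MTT for the last 3 h. Formazan was dissolved in DMSO and read at 560 nm. IC50 came from regression; triplicate, two independent experiments.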

HEp-2 [7] = experiment: Cytotoxicity against human Hep2 cells assessed as inhibition of cell viability after 72 hrs by MTT assay; format: functional, cell-based; details: HEp-2, 72 h; in short: as §2
HT-29 [8] = experiment: Cytotoxicity against human HT-29 cells assessed as inhibition of cell viability after 72 hrs by MTT assay; format: functional, cell-based; details: HT-29, 72 h; in short: as §2
HL-60 [9] = experiment: Cytotoxicity against human HL60 cells assessed as inhibition of cell viability after 72 hrs by MTT assay; format: functional, cell-based; details: HL-60, 72 h; in short: as §2
K562 [10] = experiment: Cytotoxicity against human K562 cells assessed as inhibition of cell viability after 72 hrs by MTT assay; format: functional, cell-based; details: K562, 72 h; in short: as §2
K562 [11] = experiment: Cytotoxicity against human K562 cells assessed as inhibition of cell viability after 24 hrs by MTT assay; format: functional, cell-based; details: K562, 24 h
In short: (§3)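 K562 cells (3 x 10^5 cells/mL, RPMI-1640 with 10% FBS) were treated with serial dilutions for 24 or 48 h. Viability was read by MTT (absorbance at 560 nm after DMSO solubilisation), and IC50 was obtained by regression.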

K562 [12] = experiment: Cytotoxicity against human K562 cells assessed as inhibition of cell viability after 48 hrs by MTT assay; format: functional, cell-based; details: K562, 48 h; in short: as §3
K562 [13] = experiment: Cytotoxicity against human K562 cells assessed as inhibition of cell viability by MTT assay; format: functional, cell-based; details: TDE = time-dependent effect
Erythrocyte = experiment: Hemolytic activity in human erythrocytes after 1 hr by spectrophotometric method; format: ADME, cell-based
In short: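 Human erythrocytes as a 2% suspension in 0.85% NaCl with 10 mM CaCl2 were exposed to 0.78–250 µg/mL for 1 h at room temperature. After centrifugation, released haemoglobin in the supernatant was read at 540 nm. Triton X-100 (1%) served as positive control; EC50 is the concentration giving 50% haemolysis.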

PBMC = experiment: Cytotoxicity against human PBMC cells assessed as inhibition of cell viability after 72 hrs by alamar blue assay; format: cell-based
In short: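 PBMC from healthy donors were grown in RPMI-1640 with 20% FBS and 2% phytohaemagglutinin, then plated at 10^6 cells/mL. After 24 h, compounds (0.048–25 µg/mL, in DMSO) were added for 72 h. Resazurin was added for the final 24 h and absorbance read at 570 and 595 nm as percent of control.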

[14] = Selectivity index, ratio of IC50 for human PBMC to IC50 for human K562 cells; format: toxicity; details: human PBMC and human K562 cells, read-out: Ratio IC50
In short: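 Ratio of IC50 in PBMC (Alamar blue, 72 h) to IC50 in K562 cells (MTT, 72 h), calculated as SI = IC50(PBMC)/IC50(K562).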

K562 [15] = experiment: Induction of mitochondrial membrane potential depolarization in human K562 cells at 17 uM after 48 hrs by Rho-123 staining based flow cytometry (reference value: 12.24 +/- 0.61%); format: functional
K562 [16] = experiment: Induction of mitochondrial membrane potential depolarization in human K562 cells at 34 uM after 48 hrs by Rho-123 staining based flow cytometry (reference value: 12.24 +/- 0.61%); format: functional
K562 [17] = experiment: Cell cycle arrest in human K562 cells assessed as accumulation at G1-phase at 17 uM after 48 hrs by flow cytometry (reference value: 45.54 +/- 1.34%); format: functional
In short: (§4)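 K562 cells seeded at 3 x 10^5 cells/mL in RPMI-1640 and exposed 48 h at 37 °C, 5% CO2. Cells were stained with propidium iodide (Guava cell cycle kit) and 5,000 events acquired by flow cytometry. Vehicle control was 0.1% DMSO. Two independent experiments, each in triplicate.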

K562 [18] = experiment: Cell cycle arrest in human K562 cells assessed as accumulation at S-phase at 17 uM after 48 hrs by flow cytometry (reference value: 17.39 +/- 0.84%); format: functional; in short: as §4
K562 [19] = experiment: Cell cycle arrest in human K562 cells assessed as accumulation at G2/M-phase at 17 uM after 48 hrs by flow cytometry (reference value: 35.97 +/- 1.94%); format: functional; in short: as §4
K562 [20] = experiment: Cell cycle arrest in human K562 cells assessed as accumulation at G1-phase at 34 uM after 48 hrs by flow cytometry (reference value: 45.54 +/- 1.34%); format: functional; in short: as §4
K562 [21] = experiment: Cell cycle arrest in human K562 cells assessed as accumulation at S-phase at 34 uM after 48 hrs by flow cytometry (reference value: 17.39 +/- 0.84%); format: functional; in short: as §4
K562 [22] = experiment: Cell cycle arrest in human K562 cells assessed as accumulation at G2/M-phase at 34 uM after 48 hrs by flow cytometry (reference value: 35.97 +/- 1.94%); format: functional; in short: as §4
K562 [23] = experiment: Induction of DNA damage in human K562 cells at 17 uM after 48 hrs by propidium iodide staining based flow cytometry (reference value: 3.62 +/- 0.37%); format: functional
K562 [24] = experiment: Induction of DNA damage in human K562 cells at 34 uM after 48 hrs by propidium iodide staining based flow cytometry (reference value: 3.62 +/- 0.37%); format: functional

FC(F)(F)c1ccc(/C=N/Nc2nc(-c3ccc(Cl)cc3Cl)cs2)cc1
inhibition at 25 µg/mL (NCI-H292 [1]): 96.5% | inhibition at 25 µg/mL (HEp-2 [2]): 96.7% | inhibition at 25 µg/mL (HT-29 [3]): 79.5% | inhibition at 25 µg/mL (HL-60 [4]): 91.1% | inhibition at 25 µg/mL (K562 [5]): 88.9% | IC50 (NCI-H292 [6]): 10.4 µM | IC50 (HEp-2 [7]): 7.65 µM | IC50 (HT-29 [8]): 11.2 µM | IC50 (HL-60 [9]): 17.8 µM | IC50 (K562 [10]): 5.48 µM | IC50 (K562 [11]): > 60.1 µM | IC50 (K562 [12]): 17.8 µM | Activity (K562 [13]): Tde | EC50 (Erythrocyte): > 250 µg/mL | IC50 (PBMC): 43 µM | selectivity ratio [14]: 7.85 | Activity (K562 [15]): 25.05% | Activity (K562 [16]): 37.12% | Activity (K562 [17]): 85.25% | Activity (K562 [18]): 7.23% | Activity (K562 [19]): 7.51% | Activity (K562 [20]): 82.74% | Activity (K562 [21]): 6.72% | Activity (K562 [22]): 11.47% | Activity (K562 [23]): 19.74% | Activity (K562 [24]): 22.43%
